≈ marks a conversion by molar mass, not a printed value.
Experiments:
[1] = Solubility in PBS buffer at pH 2; type: physicochemical
Method in brief: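 High-throughput solubility test in PBS buffer at pH 2 and at pH 7. Free form and salt forms (TFA, formate, ammonium) were tested separately.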

[2] = tested on: Salmonella typhimurium; experiment: Induction of mutagenicity in Salmonella typhimurium TA1535 assessed as increase in number of revertants in presence of metabolic activation; type: toxicity, organism-based; details: salmonella enterica subsp. enterica serovar typhimurium
Method in brief: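 Microbial reverse-mutation (Ames) test in strains TA1535, TA98 and TA100, with and without metabolic activation. The concentration range was 30 to 5000 μg/plate. A positive call required a 2-fold or greater increase in revertants relative to the solvent control.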

[3] = Drug level in skin of C57BL/6 mouse at 10 mg/kg, po after 24 hrs; type: ADME, organism-based, Zone of skin; design: dose 10 mg/kg, route oral; details: read-out: Drug uptake
Method in brief: (§1)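 Tissue distribution in C57BL/6 mice. A single oral dose of 10 mg/kg was given as a solution in EtOH/PEG400/water (10:50:40). Parent and its cis isomer were both measured, in μM, in plasma, liver, small intestine, adipose fat and skin at 3 h and 24 h.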

[4] = tested on: Plasma; experiment: Drug level in plasma of C57BL/6 mouse assessed as cis-4-((1-(5-(5-(trifluoromethyl)-1H-benzo[d]imidazol-2-yl)pyridin-2-yl)piperidin-4-yl)oxy)cyclohexanecarboxylic acid level at 10 mg/kg, po after 3 hrs; type: ADME, organism-based; design: dose 10 mg/kg, route oral; details: in vivo; method in brief: as §1

solubility [1]: 167 µM (≈ 81.6 µg/mL)
concentration at 24 h [3]: 167 nM
concentration [4]: 54 nM
SMILES: O=C(O)[C@H]1CC[C@H](OC2CCN(c3ccc(-c4nc5cc(C(F)(F)F)ccc5[nH]4)cn3)CC2)CC1
Activity [2]: Non-toxic

— ChEMBL document CHEMBL3351398, “Discovery of a Potent and Selective DGAT1 Inhibitor with a Piperidinyl-oxy-cyclohexanecarboxylic Acid Moiety” (ACS Med Chem Lett, 2014)
